Values after ≈ are worked out from the molar mass of the structure shown. Some results are limits rather than exact numbers.

What is called IC50 is the concentration that gives 50% inhibition. The solubility is the concentration that dissolves in the medium under given conditions. A high value points to a readily soluble substance. Broadly, the Papp is a coefficient for how fast a substance crosses the barrier. Usually fraction unbound stands for free concentration divided by total concentration.

Data set [1] in a line: Inhibition of EGFR del19 mutant in mouse BAF3 cells incubated for 72 hrs by Celltiter-Glo luminescent cell viability assay. The conditions noted are these: BaF3, 72 h. The class given is cell-based. A digest of the protocol:
(§1)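 Murine Ba/F3 cells retrovirally transduced with GFP plus EGFR wt, del19 or del19/T790M/C797S, then puromycin-selected. Mutant lines were made IL-3-independent; wt line grown on EGF without IL-3. EGFR-independent control cells carried GFP-only vector and were kept in IL-3. Seeded at 5x10³/100 µl, treated 72 h at 37 °C, viability read by CellTiter-Glo luminescence. Technical and biological triplicates. Geometric mean of ≥3 independent runs. Selectivity ratio = wt IC50 / del19/T790M/C797S IC50.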
Background: In ATP-based viability assays light output follows the ATP content of the culture.

Data set [2] deals with PC-9. The data set is described as follows: Antitumor activity against human PC9 cells harboring del19/T790M/C797S triple mutant xenografted in BomTac:NMRI-Foxn1nu mouse assessed as tumor growth inhibition at 10 mg/kg, po qd administered for 19 days relative to control. The conditions noted are these: PC-9, po, 456 h, read-out: TGI. The class given is functional. A digest of the protocol:
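Female BomTac:NMRI-Foxn1nu mice, 6-8 weeks old, implanted s.c. with 5×10⁶ PC-9 del19/T790M/C797S cells. Randomized by tumor size on day 7 (N=8 per treated group, N=10 vehicle). […] Tumor size and body weight measured three times weekly. Tumor volumes compared by one-sided decreasing Mann–Whitney test.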

Data set [3] concerns PC-9. The data set is described as follows: Antiproliferative activity against human PC9 cells harboring EGFR del19/T790M/C797S triple mutant incubated for 96 hrs by Celltiter-Glo luminescent cell viability assay. The class given is functional, cell-based. Particulars: PC-9, 96 h. In short, it runs like this: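 Cells plated in 96-well plates (A431 5000/well in DMEM + 10% FBS + sodium pyruvate; PC-9 del19/T790M/C797S 2000/well in RPMI + 10% FBS). Compound added 24 h after plating, then 96 h at 37°C, 5% CO2. Viability read by CellTiter-Glo luminescence, normalised to DMSO-treated cells, IC50 fitted. Technical and biological triplicates.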

The subject of data set [4] is A-431. The data set is described as follows: Antiproliferative activity against human A431 cells harboring EGFR wild type incubated for 96 hrs by Celltiter-Glo luminescent cell viability assay. The class given is functional, cell-based. Particulars: A-431, 96 h.
Data set [5] relates to BaF3. As to the kind of experiment: Cytotoxicity against mouse BAF3 cells incubated for 72 hrs by Celltiter-Glo luminescent cell viability assay. Particulars: BaF3, 72 h. Format: cell-based. In short, it runs like this:
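Mutant lines were made IL-3-independent; wt line grown on EGF without IL-3. EGFR-independent control cells carried GFP-only vector and were kept in IL-3. Seeded at 5x10³/100 µl, treated 72 h at 37 °C, viability read by CellTiter-Glo luminescence. Technical and biological triplicates. Geometric mean of ≥3 independent runs.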

The nature of data set [6]: Inhibition of EGFR del19/T790M/C797S triple mutant in mouse BAF3 cells assessed as reduction in cell proliferation incubated for 72 hrs by Celltiter-Glo luminescent cell viability assay. Format: cell-based. The conditions noted are these: BaF3, 72 h. In short, it runs like this:
as §1

Data set [7] in a line: Aqueous solubility of compound in McIlvaine buffer at 1 mg/ml at pH 6.8 by HPLC-DAD/UV analysis. The class given is physicochemical. In short, it runs like this: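 Solid compound dispensed at 1 mg/mL into aqueous McIlvaine buffer (pH 6.8). Reference sample dissolved in acetonitrile/water (1:1). Dissolved concentration quantified by HPLC-DAD/UV.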
Data set [8] is described as follows: Apparent permeability of compound at pH 7.4 by LC-MS based PAMPA method. Format: ADME. In short, it runs like this:
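PAMPA at pH 7.4. A microfilter disc coated with immobilized artificial phospholipid membrane layers separates donor and acceptor chambers. Compound concentrations in both chambers are followed over time by LC/MS and compared with the donor concentration before incubation.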

Data set [9] in a line: Volume of distribution in NMRI mouse at 10 mg/kg, po or 1 mg/kg, iv. The conditions noted are these: in vivo. Format: ADME, organism-based. In short, it runs like this: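 NMRI mice (n=3 per group) dosed orally at 10 mg/kg or intravenously at 1 mg/kg. Five plasma samples per mouse at set time points. Plasma protein precipitated with acetonitrile, compound quantified by LC-MS/MS against a calibration curve.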

A short description of data set [10]: Selectivity index, ratio of IC50 for antiproliferative activity against mouse BAF3 cells harboring wild type EGFR to IC50 for antiproliferative activity against mouse BAF3(transformed) cells harboring EGFR del19/T790M/C797S triple mutant incubated for 72 hrs by Celltiter-Glo luminescent cell viability assay. Format: functional. A digest of the protocol:
as §1

Data set [11] deals with T1, Epidermal growth factor receptor (Homo sapiens, UniProt P00533, C797S/EX19DEL/T790M). The data set is described as follows: Inhibition of phosphorylated EGFR del19/T790M/C797S triple mutant (unknown origin) expressed in mouse BaF3 cells incubated for 4 hrs by Alphascreen assay. Format: cell-based.
The nature of data set [12]: Protein binding in human plasma assessed as free fraction after 3 hrs by HPLC-MS/MS-based equilibrium dialysis method. Format: ADME, cell-free. A digest of the protocol:
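Equilibrium dialysis: human plasma spiked with compound and dialyzed against Soerensen buffer (pH 7.4) for 3 h at 37 °C. Compound in plasma and buffer quantified by HPLC/MS-MS to calculate binding and free fraction.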
Background: In equilibrium dialysis only unbound substance equilibrates across the membrane.

Data set [13] is described as follows: Hepatic clearance in human cryopreserved hepatocytes at 1 uM measured after 240 mins by LC-MS/MS analysis relative to hepatic blood flow. The conditions noted are these: read-out: CLH. The class given is ADME, cell-based, Hepatocyte. In short, it runs like this: (§2)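 Compound (1 µM) incubated with cryopreserved hepatocytes. Depletion followed over 240 min by LC/MS/MS quantitation. In vivo hepatic clearance predicted with the well-stirred model and expressed as percent of hepatic blood flow (%QH).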

Data set [14] in a line: Hepatic clearance in mouse cryopreserved hepatocytes at 1 uM measured after 240 mins by LC-MS/MS analysis relative to hepatic blood flow. Format: ADME, cell-based, Hepatocyte. The conditions noted are these: read-out: CLH. A digest of the protocol:
as §2

Data set [15] is described as follows: Protein binding in mouse plasma assessed as free fraction after 3 hrs by HPLC-MS/MS-based equilibrium dialysis method. Format: ADME, cell-free. A digest of the protocol:
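Equilibrium dialysis of compound-spiked plasma against Soerensen buffer (pH 7.4) for 3 hours at 37°C. Compound levels in the plasma and buffer sides quantified by HPLC/MS-MS to give the bound and free fractions.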

Data set [16] addresses T1, Epidermal growth factor receptor. As to the kind of experiment: Inhibition of GST-fusion tagged EGFR del19/T790M/C797S triple mutant (unknown origin) (696 to 1022 residues) expressed in insect cells assessed as decrease in phosphorylation of ULight-poly-GT using poly-GT as substrate in presence of ATP.
The target in data set [17] is Epidermal growth factor receptor (Homo sapiens, UniProt P00533, C797S/L858R/T790M). The data set is described as follows: Inhibition of GST-fusion tagged EGFR L858R/T790M/C797S triple mutant (unknown origin) (696 to 1022 residues) expressed in insect cells assessed as decrease in phosphorylation of ULight-poly-GT using poly-GT as substrate in presence of ATP.
Data set [18] addresses Epidermal growth factor receptor (Homo sapiens, UniProt P00533). As to the kind of experiment: Inhibition of human recombinant GST-tagged wild type EGFR expressed in baculovirus expression system assessed as decrease in phosphorylation of ULight-poly-GT using ULight-poly-GT as substrate incubated for 90 mins in presence of ATP by TR-FRET LANCE assay. A general note: In TR-FRET formats the signal depends on donor and acceptor labels being close together.

For data set [19], the species on record is Homo sapiens. The data set is described as follows: Selectivity ratio of IC50 for inhibition of human recombinant GST-tagged wild type EGFR expressed in baculovirus expression system to IC50 for inhibition of GST-fusion tagged EGFR del19/T790M/C797S triple mutant (unknown origin) (696 to 1022 residues) expressed in insect cells. A digest of the protocol: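 TR-FRET kinase assays on ULight-poly-GT substrate (200 nM) with ATP 100 µM, final enzyme 1.5 nM (wt) or 15 nM (del746-750/T790M/C797S). Buffer was HEPES pH 7.3, MgCl2, EGTA, Tween 20, DTT. Reaction ran 90 min at room temperature and was stopped with EDTA plus Eu-anti-pTyr antibody, read after 60 min. Top concentration 100 µM with eleven fivefold dilutions in duplicate. IC50 from a 4-parameter logistic fit; ratio is wt IC50 over mutant IC50.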

Sequence of Epidermal growth factor receptor (Homo sapiens, UniProt P00533) (P00533 whole entry): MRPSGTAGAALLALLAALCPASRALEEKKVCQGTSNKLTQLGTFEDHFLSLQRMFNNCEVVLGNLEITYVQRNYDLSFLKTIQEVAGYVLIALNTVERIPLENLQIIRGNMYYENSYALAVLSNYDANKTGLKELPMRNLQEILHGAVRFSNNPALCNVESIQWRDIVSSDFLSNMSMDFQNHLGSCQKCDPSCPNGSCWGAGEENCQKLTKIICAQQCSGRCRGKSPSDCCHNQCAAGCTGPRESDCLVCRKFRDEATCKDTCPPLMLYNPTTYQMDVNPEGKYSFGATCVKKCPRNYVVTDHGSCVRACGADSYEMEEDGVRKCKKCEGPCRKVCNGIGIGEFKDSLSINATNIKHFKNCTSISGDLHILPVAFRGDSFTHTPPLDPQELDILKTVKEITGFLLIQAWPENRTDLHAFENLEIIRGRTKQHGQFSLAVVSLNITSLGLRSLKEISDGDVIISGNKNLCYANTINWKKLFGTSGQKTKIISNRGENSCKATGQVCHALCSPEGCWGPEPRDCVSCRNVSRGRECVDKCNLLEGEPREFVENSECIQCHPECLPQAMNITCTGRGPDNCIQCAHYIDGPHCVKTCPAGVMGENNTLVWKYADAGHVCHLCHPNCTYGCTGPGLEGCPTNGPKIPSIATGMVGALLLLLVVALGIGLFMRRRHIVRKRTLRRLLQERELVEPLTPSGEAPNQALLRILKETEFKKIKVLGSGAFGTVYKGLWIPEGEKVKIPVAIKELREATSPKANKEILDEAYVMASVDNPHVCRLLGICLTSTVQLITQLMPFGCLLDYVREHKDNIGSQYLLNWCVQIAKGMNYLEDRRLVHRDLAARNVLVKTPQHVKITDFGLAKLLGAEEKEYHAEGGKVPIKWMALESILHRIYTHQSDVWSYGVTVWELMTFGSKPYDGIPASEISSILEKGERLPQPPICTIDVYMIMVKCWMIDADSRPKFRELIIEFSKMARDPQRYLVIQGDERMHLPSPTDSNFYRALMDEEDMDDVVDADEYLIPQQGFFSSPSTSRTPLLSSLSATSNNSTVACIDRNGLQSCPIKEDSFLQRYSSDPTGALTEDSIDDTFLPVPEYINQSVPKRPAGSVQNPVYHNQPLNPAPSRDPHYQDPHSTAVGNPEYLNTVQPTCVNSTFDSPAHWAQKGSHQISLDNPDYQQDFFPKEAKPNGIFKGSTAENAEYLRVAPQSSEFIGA
T1 sequence (P00533 whole entry, looked up, stated change not applied): as the sequence (P00533 whole entry) above
Sequence of Epidermal growth factor receptor (Homo sapiens, UniProt P00533, C797S/L858R/T790M) (P00533 25-1210 T790M/C797S/L858R limits assumed): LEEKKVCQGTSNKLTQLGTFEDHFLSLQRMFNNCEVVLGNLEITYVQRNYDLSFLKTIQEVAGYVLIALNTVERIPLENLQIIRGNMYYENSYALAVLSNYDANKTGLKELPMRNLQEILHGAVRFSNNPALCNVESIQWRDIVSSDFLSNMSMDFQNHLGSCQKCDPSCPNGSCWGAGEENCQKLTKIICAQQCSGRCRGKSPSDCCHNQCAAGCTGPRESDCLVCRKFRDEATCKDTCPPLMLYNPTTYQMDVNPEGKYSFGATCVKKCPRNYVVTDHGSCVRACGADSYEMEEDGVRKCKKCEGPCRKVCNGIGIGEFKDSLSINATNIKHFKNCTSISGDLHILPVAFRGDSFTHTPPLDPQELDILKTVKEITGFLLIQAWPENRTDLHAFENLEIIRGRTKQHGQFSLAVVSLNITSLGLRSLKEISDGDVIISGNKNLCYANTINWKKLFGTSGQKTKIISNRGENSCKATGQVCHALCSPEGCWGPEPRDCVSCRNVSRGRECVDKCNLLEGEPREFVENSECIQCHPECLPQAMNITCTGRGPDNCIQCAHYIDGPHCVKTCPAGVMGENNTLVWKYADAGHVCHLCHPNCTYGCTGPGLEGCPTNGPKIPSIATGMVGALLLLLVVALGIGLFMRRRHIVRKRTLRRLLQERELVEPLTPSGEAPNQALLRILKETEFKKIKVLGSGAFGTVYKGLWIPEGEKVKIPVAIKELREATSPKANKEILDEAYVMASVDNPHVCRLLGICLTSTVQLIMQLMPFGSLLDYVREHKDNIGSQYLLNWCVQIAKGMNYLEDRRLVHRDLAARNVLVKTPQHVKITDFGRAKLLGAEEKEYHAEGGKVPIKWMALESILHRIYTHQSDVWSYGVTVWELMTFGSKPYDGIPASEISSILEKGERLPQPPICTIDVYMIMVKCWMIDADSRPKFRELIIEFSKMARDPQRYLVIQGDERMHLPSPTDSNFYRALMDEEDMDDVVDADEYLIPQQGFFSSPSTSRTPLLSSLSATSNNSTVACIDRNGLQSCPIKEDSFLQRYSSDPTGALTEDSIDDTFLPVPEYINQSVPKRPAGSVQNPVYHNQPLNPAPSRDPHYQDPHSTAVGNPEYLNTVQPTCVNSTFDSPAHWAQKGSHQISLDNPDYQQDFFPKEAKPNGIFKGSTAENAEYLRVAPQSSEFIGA

As to `Cc1cc2cc(n1)-c1cnn(C)c1OCCC[C@@H](C)CN1/C(=N/C2=O)Nc2ccc(CN3CCN(C)CC3)cc21`, the 50% inhibitory concentration (IC50) in data set [1] amounted to 1 nM; in [3], 1.3 nM; in data set [4], 200 nM; in data set [5], 1100 nM; in data set [6] it was 0.2 nM. Further, the inhibition in vivo at 10 mg/kg in data set [2] stood at 121%. Moreover, the solubility in data set [7] was 95 µg/mL (≈ 175 µM). Moreover, the apparent permeability coefficient (Papp) in data set [8] is 5.3 ×10⁻⁶ cm/s. Moreover, the Vd in [9] is 4.2 L/kg.
As to `O=C1/N=C2\Nc3ccccc3N2CCCCCOc2ccccc2-c2cc1ccn2`, the “Ratio IC50” value in data set [10] is 48. For the same compound, the IC50 was determined as 1600 nM in [5], 27 nM in [6] and 3 nM in [11].
Regarding `Cc1cc2cc(n1)-c1cnn(C)c1OCCC[C@@H](C)CN1/C(=N/C2=O)Nc2ccccc21`, in [10], the “Ratio IC50” value is on record as more than 1000. Besides, the fraction unbound at 3 h in data set [12] was 0.5; in data set [15], less than 0.3. For the same compound, the results for the hepatic extraction ratio at 4 h, 1 µM in data set [13] and in [14] were 0.12 and 0.47, respectively. The figures for the IC50 in data set [5], in [6] and in [11] were 1000 nM, 1 nM and 0.8 nM, respectively. This compound yielded a solubility in data set [7] of less than 0.1 µg/mL. The Papp in data set [8] worked out at 0.2 ×10⁻⁶ cm/s.
As for `CC(C)(O)Cn1/c(=N/C(=O)c2cccc(-c3cccnc3)c2)[nH]c2ccccc21`, the half-maximal inhibitory concentration (IC50) in data set [16] was 173 nM; in [17], 2700 nM; in data set [18], more than 100000 nM; in data set [11] it was 1400 nM.
In the case of `COc1ccncc1-c1cc(C(=O)/N=c2\[nH]c3ccccc3n2CC(C)(C)O)ccn1`, the IC50 was not above 3 nM in data set [16], 990 nM in [5], 51 nM in [6] and 1 nM in data set [11].
For the compound `C=CC(=O)Nc1cc(Nc2nccc(-c3cn(C)c4ccccc34)n2)c(OC)cc1N(C)CCN(C)C` [OSIMERTINIB], the half-maximal inhibitory concentration (IC50) was more than 1000 nM in data set [3], 1100 nM in [5] and 780 nM in data set [6]. Further, in [15], the unbound share (fraction unbound) at 3 h is less than 0.1. Moreover, the solubility in data set [7] stood at 86 µg/mL (≈ 172 µM). Besides, in data set [8], the apparent permeability (Papp) was determined as 2.7 ×10⁻⁶ cm/s.
With `CC(C)(O)Cn1/c(=N/C(=O)c2ccnc(-c3cccnc3)c2)[nH]c2ccccc21`, the IC50 in data set [6] was 270 nM.
Consider `Cn1cc(-c2cc(C(=O)/N=c3\[nH]c4ccccc4n3CC(C)(C)O)ccn2)cn1`, for which the IC50 was 72 nM in [16]; 519 nM in [17]; more than 100000 nM in data set [18]; 8900 nM in data set [5]; 333 nM in [6]; 43 nM in data set [11].
As for `Cc1cc2cc(n1)-c1cnn(C)c1OCCCCCN1/C(=N/C2=O)Nc2ccccc21`, in [10], the “Ratio IC50” value is reported as 460. Moreover, the figures for the half-maximal inhibitory concentration (IC50) in [5], in data set [6] and in [11] were 1700 nM, 5 nM and 1 nM, respectively.
Turning to `CC(C)(O)Cn1/c(=N/C(=O)c2ccnc(-c3ccccc3)c2)[nH]c2ccccc21`, the IC50 in data set [16] is 35 nM; in data set [18] it was more than 100000 nM; in [5], more than 25000 nM; in [6], 150 nM; in [11] it was 22 nM.
As for `CC(C)(O)Cn1/c(=N/C(=O)c2cc(F)cc(-c3cccnc3)c2)[nH]c2ccccc21`, the 50% inhibitory concentration (IC50) in data set [16] was 250 nM; in [17] it was 2100 nM; in data set [18] it was more than 100000 nM; in data set [11], 790 nM. In addition, the Ratio IC50 in data set [19] was more than 400.
On to `Cn1ncc2c1OCCCCCN1/C(=N/C(=O)c3cc(F)nc-2c3)Nc2ccccc21`, for which, in data set [10], the “Ratio IC50” value was 45. Besides, the IC50 in data set [5] was 330 nM; in [6], 6 nM; in data set [11], 1.2 nM.

The values above are taken from ChEMBL document CHEMBL4321840, “Start Selective and Rigidify: The Discovery Path toward a Next Generation of EGFR Tyrosine Kinase Inhibitors” (J Med Chem, 2019).
